{
  "source": "ChEMBL document CHEMBL4376838",
  "about": "“Discovery of Novel Celastrol Derivatives as Hsp90-Cdc37 Interaction Disruptors with Antitumor Activity” (J Med Chem, 2019)",
  "key": {"HOS": {"tested_on": "HOS", "experiment": "Antiproliferative activity against human HOS cells assessed as inhibition of cell growth incubated for 48 hrs by MTT assay", "type": "functional, cell-based", "procedure,_shortened": "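MTT read-out. Cells seeded at 5.0 × 10⁴ cells/ml and cultured 24 h, then exposed to the drug over a range of concentrations for 48 h, with matching DMSO as control. MTT (5 mg/ml) added for 4 h, supernatant removed, formazan dissolved in DMSO, OD read at 570 nm. Run in triplicate, mean ± SD (n = 3).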"}, "[1]": {"target": "Heat shock protein HSP 90-alpha (Homo sapiens) (UniProt P07900)", "experiment": "Inhibition of ATP binding to human HSP90 alpha at 5 to 10 uM preincubated for 30 mins followed by gamma phosphate-linked ATP sepharose addition and measured after 30 mins by ATP-binding sepharose assay based western blot analysis", "procedure,_shortened": "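Purified human Hsp90α incubated on ice 30 min with compound or DMSO in 10 mM Tris-HCl pH 7.5, 50 mM KCl, 5 mM MgCl2, 2 mM DTT, 20 mM Na2MoO4, 0.01% NP-40. γ-phosphate-linked ATP-Sepharose then added, 30 min at 37 °C with frequent mixing. Resin washed and pelleted, bound Hsp90α detected by SDS-PAGE/Western blot.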"}, "[2]": {"target": "T1, Hsp90 co-chaperone Cdc37 (Homo sapiens) (UniProt Q16543)", "T1 sequence (whole entry)": "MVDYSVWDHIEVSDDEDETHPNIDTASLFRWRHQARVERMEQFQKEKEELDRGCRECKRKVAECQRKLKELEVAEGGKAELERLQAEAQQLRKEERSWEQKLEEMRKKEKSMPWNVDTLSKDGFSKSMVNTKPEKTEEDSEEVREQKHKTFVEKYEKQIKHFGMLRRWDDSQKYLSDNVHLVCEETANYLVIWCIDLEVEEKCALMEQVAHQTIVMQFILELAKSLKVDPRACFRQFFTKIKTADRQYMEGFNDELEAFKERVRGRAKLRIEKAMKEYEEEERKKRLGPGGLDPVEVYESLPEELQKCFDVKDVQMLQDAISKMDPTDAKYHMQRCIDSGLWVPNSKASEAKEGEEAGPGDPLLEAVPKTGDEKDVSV", "experiment": "Binding affinity to Cdc37 in human A549 cells assessed as inhibition of HSP90-Cdc37 interaction by measuring decrease in Akt phosphorylation level at 5 uM incubated for 12 hrs by Western blot analysis", "type": "cell-based", "procedure,_shortened": "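A549 cells seeded 5×10^5 per 6 cm dish, grown 12 h, then exposed to compound or DMSO for 12 h. Lysates adjusted to 3 mg/ml protein (BCA), run on 10% SDS-PAGE, immunoblotted for p-Akt and Cdk4. Band levels quantified against Hsp90 loading control. Three separate experiments, mean ± SD.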"}, "[3]": {"target": "T1, Hsp90 co-chaperone Cdc37 (Homo sapiens)", "experiment": "Binding affinity to recombinant Cdc37 (unknown origin) assessed as inhibition of biotin labeled 3-[3-cyano-3-(4-fluorophenyl)prop-2-enoyl]oxypropyl(2R,4aS,6aR,6aS,14aS,14bR)-10-hydroxy-2,4a,6a,6a,9,14a-hexamethyl-11-oxo-1,3,4,5,6,13,14,14b-octahydropicene-2-carboxylate binding to enzyme at 0.25 to 0.5 uM incubated with compound for 2 hrs before or after incubation with biotin labeled 3-[3-cyano-3-(4-fluorophenyl)prop-2-enoyl]oxypropyl(2R,4aS,6aR,6aS,14aS,14bR)-10-hydroxy-2,4a,6a,6a,9,14a-hexamethyl-11-oxo-1,3,4,5,6,13,14,14b-octahydropicene-2-carboxylate for 2 hrs by pull down assay based immunoblot analysis", "procedure,_shortened": "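Recombinant Cdc37 ([…]) incubated with varying compound concentrations for 2 h, either before or after a 2 h incubation with biotinylated probe (0.5 μM) at 10 °C. Biotin alone served as control. Probe-bound protein captured on streptavidin beads, and input and bound fractions immunoblotted.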"}, "A549 [4]": {"tested_on": "A549", "experiment": "Induction of morphological apoptosis in human A549 cells assessed as increase in cells with chromatin condensation at 0.3 to 1.2 uM incubated for 48 hrs by Hoechst 33342 and PI staining based fluorescence microscopic method", "type": "functional, cell-based", "procedure,_shortened": "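A549 cells (4×10^5 per 6 cm dish) were grown 24 h, then exposed to compound at the indicated concentrations or DMSO for 48 h. After PBS washes, cells were stained with Hoechst 33342 (10 µg/ml) plus PI for 5 min at room temperature in the dark and imaged by fluorescence microscopy for nuclear morphology.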"}, "A549 [5]": {"tested_on": "A549", "experiment": "Induction of apoptosis in human A549 cells assessed as early apoptotic cells at 0.3 uM incubated for 48 hrs by Annexin V-FITC and PI staining based flow cytometric analysis (reference value: 0.5%)", "type": "functional"}, "A549 [6]": {"tested_on": "A549", "experiment": "Induction of apoptosis in human A549 cells assessed as necrotic cells at 0.3 uM incubated for 48 hrs by Annexin V-FITC and PI staining based flow cytometric analysis (reference value: 1.0%)", "type": "functional"}, "A549 [7]": {"tested_on": "A549", "experiment": "Induction of apoptosis in human A549 cells assessed as early apoptotic cells at 0.6 uM incubated for 48 hrs by Annexin V-FITC and PI staining based flow cytometric analysis (reference value: 0.5%)", "type": "functional"}, "A549 [8]": {"tested_on": "A549", "experiment": "Induction of apoptosis in human A549 cells assessed as viable cells at 1.2 uM incubated for 48 hrs by Annexin V-FITC and PI staining based flow cytometric analysis (reference value: 95.5%)", "type": "functional", "conditions": "A549, 48 h, read-out: Activity", "procedure,_shortened": "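A549 cells (4×10^5 per 6 cm dish) cultured 24 h, then treated 48 h with compound or DMSO. Cells gently harvested, washed twice in cold PBS, resuspended in binding buffer with Annexin V and PI, stained 15 min at room temperature in the dark, analysed by flow cytometry. Mean ± SD, n = 3.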"}, "A549 [9]": {"tested_on": "A549", "experiment": "Induction of cell cycle arrest in human A549 cells assessed as accumulation at G1 phase at 0.4 uM incubated for 24 hrs by PI staining based flow cytometric analysis (reference value: 60.14%)", "type": "functional", "procedure,_shortened": "(§1)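 A549 cells (4×10^5 per 6 cm dish) were grown 24 h, then exposed to compound (0.2, 0.4, 0.8 μM) or DMSO for 24 h. Cells fixed in 75% ethanol at −20 °C for at least 12 h, treated with RNase A at 37 °C for 30 min, then stained with PI for 15 min in the dark. Analysed by flow cytometry, mean ± SD, n = 3.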"}, "A549 [10]": {"tested_on": "A549", "experiment": "Induction of cell cycle arrest in human A549 cells assessed as accumulation at G2 phase at 0.4 uM incubated for 24 hrs by PI staining based flow cytometric analysis (reference value: 19.37%)", "type": "functional", "procedure,_shortened": "as §1"}, "[11]": {"experiment": "Binding affinity to DTT in DMSO-d6 with retention of CA moiety at 0.02 mmol incubated for 20 mins in ultrasound by 1H NMR-spectroscopic analysis"}, "A549 [12]": {"tested_on": "A549", "experiment": "Induction of mitochondrial membrane potential loss in human A549 cells assessed as cells with hyperpolarized mitochondria by measuring decrease in J-aggregates red fluorescence intensity at 0.4 uM incubated for 24 hrs by JC1 staining based fluorescence microscopic method (reference value: 98.4%)", "type": "functional", "design": "scale not given: the % may be the effect or the level left"}, "A549 [13]": {"tested_on": "A549", "experiment": "Induction of mitochondrial membrane potential loss in human A549 cells assessed as cells with hyperpolarized mitochondria by measuring decrease in J-aggregates red fluorescence intensity at 0.8 uM incubated for 24 hrs by JC1 staining based fluorescence microscopic method (reference value: 98.4%)", "type": "functional", "design": "scale not given: the % may be the effect or the level left"}},
  "note": "Active and inactive are the calls of the source. The calls are words filed in the database; no cut-off is given here.",
  "data": [
    {"smiles": "CC1=C(O)C(=O)C=C2C1=CC=C1[C@@]2(C)CC[C@@]2(C)[C@@H]3C[C@](C)(C(=O)OCCCOC(=O)/C=C(\\C#N)c4ccc(F)cc4)CC[C@]3(C)CC[C@]12C", "values": [
      {"measurement": "IC50", "setting": "HOS", "result": 0.9, "unit": "µM"},
      {"measurement": "inhibition", "setting": "[1]", "result": "inactive"},
      {"measurement": "inhibition", "setting": "[2]", "result": "Active"},
      {"measurement": "Activity", "setting": "[3]", "result": "Active"},
      {"measurement": "Activity", "setting": "A549 [4]", "result": "Active"},
      {"measurement": "Activity", "setting": "A549 [5]", "result": 2.2, "unit": "%"},
      {"measurement": "Activity", "setting": "A549 [6]", "result": 3.3, "unit": "%"},
      {"measurement": "Activity", "setting": "A549 [7]", "result": 5.9, "unit": "%"},
      {"measurement": "viability at 1.2 µM", "setting": "A549 [8]", "result": 59.2, "unit": "%"},
      {"measurement": "Activity", "setting": "A549 [9]", "result": 67.51, "unit": "%"},
      {"measurement": "Activity", "setting": "A549 [10]", "result": 16, "unit": "%"},
      {"measurement": "Activity", "setting": "[11]", "result": "Active"},
      {"measurement": "Activity", "setting": "A549 [12]", "result": 80, "unit": "%"},
      {"measurement": "Activity", "setting": "A549 [13]", "result": 72.8, "unit": "%"}
    ]}
  ]
}
